System: MS2 coat protein
Assay: apparent Kd, MS2 coat protein; higher = weaker binding; RNA-MaP array; FMN 200 µM where present
Procedure, shortened: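 The apparent Kd is reported as the median of filtered per-cluster binding-curve fits. To get these curves, designs transcribed by stalled E. coli RNA polymerase on Illumina sequencing-chip clusters were titrated with SNAP-549-labelled MS2 coat protein from 0.7 or 1.5 nM, doubling to 3 µM. Titrations were run without and then with constant ligand in 100 mM Tris-HCl pH 7.5, 80 mM KCl, 4 mM MgCl2, BSA, DTT, yeast tRNA and Tween-20, and green signal was normalised to red-channel RNA signal and control-cluster median Fmax.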

[1] = designed as: OFF switch for flavin mononucleotide, no ligand
[2] = ligand present: flavin mononucleotide, designed as: OFF switch for flavin mononucleotide
[3] = designed as: ON switch for flavin mononucleotide, no ligand
[4] = ligand present: flavin mononucleotide, designed as: ON switch for flavin mononucleotide

AACGACUGAGGAUAUACAUGAGGAUCACCCAUGUAUUGAAAUACGUGCUUGGUCAACUGUAGAAGGCAGAAUAA
apparent Kd [1]: 0.0157 µM | apparent Kd [2]: 0.0406 µM

UCACAGUCAGGAUAUUCUGUGUAGGUUGCGCCUCAAGCACUGAAGAAGGGACAUGAGGAUCACCCAUGUUCCUC
apparent Kd [1]: 0.0155 µM | apparent Kd [2]: 0.0187 µM

CCAGAAUAGAAGGAUAUCGUGCUAUAGAGCGGAUGAGAAGGUCUGACAUGAGGAUCACCCAUGUGCACUUCAUG
apparent Kd [1]: 0.103 µM | apparent Kd [2]: 0.32 µM

CAACUGUGAGGAUAUGGUGAGUAGUGCCUGAGCGCUGCUCACCAGAAGGCACAUGAGGAUCACCCAUGUAUGAC
apparent Kd [1]: 0.046 µM | apparent Kd [2]: 0.164 µM

UUAAUUAUACAAGGAUAUCUAUUGUAGUUUCGACUUACAUGAGGAUCACCCAUGUUAAUAUGUUUAGAGAAGGUGUAUUUUCUG
apparent Kd [3]: 0.051 µM | apparent Kd [4]: 0.0495 µM

GUGAGGUCAGGAUAUGCAUGGCGGGACUUGCGUCGUGGCGUGGAGAAGGGACAUGAGGAUCACCCAUGUGGAGC
apparent Kd [1]: 0.0556 µM | apparent Kd [2]: 0.0591 µM

GUGAGGUCAGGAUAUGCAUGGCGGGACUUGCGUCGUGGCGUGGAGAAGGGACAUGAGGAUCACCCAUGUGGAGU
apparent Kd [1]: 0.0876 µM | apparent Kd [2]: 0.0495 µM

AAAGUAAACGAAGGAUAUGGUUACAUGAGGAUCACCCAUGUAAUGGUUGUGAUAUUGAUUAAGUUCCAGAAGGUCGUAUACAUA
apparent Kd [1]: 0.199 µM | apparent Kd [2]: 0.371 µM

AAUGUUUGAUUCCACUUAUACAUGAGGAUCACCCAUGUUAUCGAGGAUAUGCAUUAGAGUGUUUAGCAGAAGGCGAUGUAAAUG
apparent Kd [1]: 0.00734 µM | apparent Kd [2]: 0.0241 µM

AUCGUGUUAGGAUAUACACGUCGCUGGGUAGCUAGCGAUGGGUAGAAGGAACAUGAGGAUCACCCAUGUUCGGG
apparent Kd [1]: 0.178 µM | apparent Kd [2]: 0.188 µM

AAUUAAUUGUAGAAGGUACUUAAUUAUGAUAUGUAAGGAUAUACGAUAUUAUUACGACAUGUAUGACAUGAGGAUCACCCAUGU
apparent Kd [3]: 0.0124 µM | apparent Kd [4]: 0.00923 µM

UUGGACGUCGUAGGAUAUGUAGGAUAUUCCUACAUGAGGAUCACCCAUGUUGACAUGGAAGAAGGACAGAAUGACGAUGUCCAU
apparent Kd [3]: 0.374 µM | apparent Kd [4]: 0.00551 µM

GAAGCACGCAUUAACAUGAGGAUCACCCAUGUGAAAACACGUGAGGAUAUGGAUCUGAAGAAGAUCCAGAAGGCACCGUGCUAA
apparent Kd [3]: 0.00544 µM | apparent Kd [4]: 0.00478 µM

AAACUACUAGGAUAUACAACGGUGUCCUAACUACUAAGAAAACAUGAGGAUCACCCAUGUAGAAGGAGUAGUGA
apparent Kd [1]: 0.0345 µM | apparent Kd [2]: 0.0623 µM

CACUGUUUAGAGGAUAUUUACGGGUCACACCCAGGAGAAGGCUGUACAUGAGGAUCACCCAUGUGGUGCGCCUG
apparent Kd [1]: 0.0324 µM | apparent Kd [2]: 0.0513 µM

AAAAAGGCAGGAUAUACAAAAAAAAAAAAAAAAAAGGAGGGACAUGAGGAUCACCCAUGUAGAAGGGCCAAAAA
apparent Kd [1]: 0.0665 µM | apparent Kd [2]: 0.134 µM

GGUUAUUGCAAGGAUAUGCUUUUUUUUUAUAUUGCAGAAGGUGCAACAUGAGGAUCACCCAUGUUGGAGGGUUU
apparent Kd [1]: 0.0245 µM | apparent Kd [2]: 0.0429 µM

UGACACAUGAGGGUCUCCCUUGACAUGAGGAUCACCCAUGUGCAGGAUAUACGUGUGAUGGUAUAGUAGAAGGGCACUCUAUGU
apparent Kd [1]: 0.0306 µM | apparent Kd [2]: 0.0405 µM

UGUCCAUAGCAGAAGGCACAUCCACAAAAUAAAACAUGAGGAUCACCCAUGUGAGGAUAUGCUAUGGACUAAGAGCGAAAGCUC
apparent Kd [1]: 0.00544 µM | apparent Kd [2]: 0.0218 µM

CCGCGACACGAAGGAUAUGUGGGUGGUAGUCUGUGCUCCGCCUACAUGAGGAUCACCCAUGUAUCACAGAAGGUCGGACGUCGA
apparent Kd [3]: 0.0267 µM | apparent Kd [4]: 0.125 µM

AAUAGCUGAGGAUAUACAUGAGGAUCACCCAUGUAUUAGUAGGCUGGGAAUAAAUCGUGUAGAAGGCAGGAUGA
apparent Kd [1]: 0.016 µM | apparent Kd [2]: 0.0272 µM

AGAUGACAAAGUCAUCUCUGACGGACAUGAGGAUCACCCAUGUAGGAUAUGCUACUCAAAGAGUAGCAGAAGGACAUGUGUCUU
apparent Kd [1]: 0.0335 µM | apparent Kd [2]: 0.173 µM

AUAUGAUAGAUAGGAUAUACAGAUAAAUAAUAAGUAGAAGGAUCAAAUGGAAAUUAUACAUGAGGAUCACCCAUGUUUUUGAAU
apparent Kd [3]: 0.029 µM | apparent Kd [4]: 0.0225 µM

GUACAUACAAAGUUACAUGAGGAUCACCCAUGUUUAUUGGGAAGAAGGGUAACAUUAUUAGAUAUAUAGGAUAUUUCACAAUUG
apparent Kd [3]: 0.718 µM | apparent Kd [4]: 0.387 µM

GGCUGGUGACAGCAUCCAUCAAAACAUGAGGAUCACCCAUGUAGAAGGCUGUACGGUUACCGUACAGAGGAUAUACAAUGAUGA
apparent Kd [1]: 0.0145 µM | apparent Kd [2]: 0.0242 µM

GAAUAAUUGAUCCUUUUUUAUUACAUGAGGAUCACCCAUGUGCAGGAUAUCGAGAGUUUUAGAUUCGAGAAGGGCAAGAACUGU
apparent Kd [1]: 0.905 µM | apparent Kd [2]: 0.629 µM

GGGCUGUCAGGAUAUGGGCCCGGGUUUGAAAGGGCCCGGGCCCAGAAGGGACAUGAGGAUCACCCAUGUGGCCC
apparent Kd [1]: 0.0363 µM | apparent Kd [2]: 0.0364 µM

CAGGUGUUAGGAUAUCGGAGAUUGAGGCAGACGGGAAUAUUCGAGAAGGAACAUGAGGAUCACCCAUGUAGUAG
apparent Kd [1]: 0.0245 µM | apparent Kd [2]: 0.0289 µM

CCUCAGUAAGGAUAUCAGCUUAUGGAGUUGGUAAUGAGAGCUGAGAAGGUACAUGAGGAUCACCCAUGUUAGUU
apparent Kd [1]: 0.0277 µM | apparent Kd [2]: 0.0737 µM

UAAGUUUUGGUAGGAUAUACUUUAAAUUUCUCUAUCCAUACAUGAGGAUCACCCAUGUUUACAUUGUAGAAGGACCACUAUGUU
apparent Kd [1]: 0.0246 µM | apparent Kd [2]: 0.0197 µM

GAUUAACAUGAGGAUCACCCAUGUGAGGAUAUGGAAUGGCUCACUUUUCGAUUCCCGUCUAGAAGGCACAUCUU
apparent Kd [1]: 0.0546 µM | apparent Kd [2]: 0.0533 µM

UAAUAAAGUGUGAGGAUAUGCUGGUCCUUGGAUCAGCAGAAGGCACAUGAGGAUCACCCAUGUAAUAUAUAUAU
apparent Kd [1]: 0.0877 µM | apparent Kd [2]: 0.223 µM

GGUCACGUAGGAUAUACCUGGGCCUCUGAAUUCGGCAAUUUACAUGAGGAUCACCCAUGUAGAAGGACGAUGGC
apparent Kd [1]: 0.12 µM | apparent Kd [2]: 0.0976 µM

UCAUACAUGAGGAUCACCCAUGACAUGAGGAUCACCCAUGUGCAGGAUAUACGUGAUAUAAUAUAGUAGAAGGGCAGACUAUAU
apparent Kd [1]: 0.0519 µM | apparent Kd [2]: 0.0576 µM

UAAUUGUGAGGAUAUUCGUAGUACACGGAGACGUGUAUUACGGAGAAGGCACAUGAGGAUCACCCAUGUUCCUU
apparent Kd [1]: 0.0182 µM | apparent Kd [2]: 0.0894 µM

CACGGGUUAGGAUAUGCAUGGUGAAAAGACGCGAUCCUUAGACAUGAGGAUCACCCAUGUAGAAGGAACGCAAU
apparent Kd [1]: 0.0186 µM | apparent Kd [2]: 0.0159 µM

GUAUCAUAUGAGAAGGCGAUCAUGAAACAUGAUCGAGGAUAUCAUGAAAACAUGAGGAUCACCCAUGUAUGGGUAUUAAGGUAC
apparent Kd [3]: 0.0656 µM | apparent Kd [4]: 0.0417 µM

GGAUAGUGUCGUUAUCCGUAGCGAACAUGAGGAUCACCCAUGUAGGAUAUGUUAUUAAACUAAUAACAGAAGGGCGUGAGUCUC
apparent Kd [1]: 0.429 µM | apparent Kd [2]: 0.48 µM

AGGAAGUUAGGAUAUGCUGCUCGUCACUUGCGUGAUGAGUAGCAGAAGGGACAUGAGGAUCACCCAUGUAAAAA
apparent Kd [1]: 0.0442 µM | apparent Kd [2]: 0.0227 µM

GAUAGGACAGAGAAGGUACGUGCUAGAGAUACUAGCAAAAUUUCCUCACAUGAGGAUCACCCAUGUAAGGAUAUCUGUCCUAUC
apparent Kd [1]: 0.00444 µM | apparent Kd [2]: 0.0048 µM

GUAAACCUAGGAUAUACAUGAGGAUCACCCAUGUAAAGUUUCGUAAAAAGAUAAUCGAGUAGAAGGAGGUAGAU
apparent Kd [1]: 0.0215 µM | apparent Kd [2]: 0.0234 µM

CCCGAGGAAGGAUAUACAUGAGGAUCACCCAUGUGCGUUGGGACUGGCGUAGUCUUCAGUAGAAGGUCCGCGCC
apparent Kd [1]: 0.0185 µM | apparent Kd [2]: 0.0175 µM

UAUAUAUAGUAAGGAUAUGUAUUUAUAUUAUAAACAGAAGGUACUGACAUGAGGAUCACCCAUGUUUUAGUGUGGGCAUGUAGA
apparent Kd [1]: 0.0779 µM | apparent Kd [2]: 0.114 µM

UGAAUGUGAGGAUAUGGUGAGUAGUGCCUAAGCGCUGCUCACCAGAAGGCACAUGAGGAUCACCCAUGUACUUG
apparent Kd [1]: 0.0617 µM | apparent Kd [2]: 0.192 µM

CUAUUGAUAACAGGAUAUAUGAGUCCUACAUGAGGAUCACCCAUGUAGGUGAUCAGCCGUGAUUAGUAGAAGGGUUAUCAAUAG
apparent Kd [3]: 0.0127 µM | apparent Kd [4]: 0.00663 µM

UGUGUGUGGCAGGAUAUGCCGGUCGUUGGUCGGGUAGAAGGGUCUACAUGAGGAUCACCCAUGUGGCCGGUUGG
apparent Kd [1]: 0.0468 µM | apparent Kd [2]: 0.044 µM

GUCAGCUCGUGAGGAUAUACAACACUGCUUCGGCACUGUAUUAAGAUCACAUGAGGAUCACCCAUGUAGAAGGCACGAGCUGAU
apparent Kd [1]: 0.00862 µM | apparent Kd [2]: 0.104 µM

AUAUUGUGAGGAUAUGAACUUAGUAUCGAAAGUUACUAAGUUCAGAAGGCACAUGAGGAUCACCCAUGUUUCUC
apparent Kd [1]: 0.0721 µM | apparent Kd [2]: 0.972 µM

UAUAUAUAGUAAGGAUAUGUAAUUAUUUGAUAAACAGAAGGUACUGACAUGAGGAUCACCCAUGUUUUAGUGUGGGCAUGUAGA
apparent Kd [1]: 0.0882 µM | apparent Kd [2]: 0.138 µM

From the EternaBench riboswitch data
